CCR6 antag: CCR6 receptor antagonists, primary screen, cell-based, CHO-K1, luminescence, beta-arrestin, uHTS; C-C chemokine receptor type 6 (Homo sapiens), P51684; CHO-K1 CCR6 PathHunter beta-arrestin, CCL20-stimulated; inhibition, % at 20 µM; 0.49% of 340,000 active;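 active = compounds whose inhibition of the agonist-driven luminescence signal at 20 µM reaches about 50%, limit read from the data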;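 note: cells stimulated with CCL20 at 14 nM final; plate controls were DMSO with CCL20 for no effect and DMSO without agonist for full effect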
APJ agonist: agonists of human apelin receptor APJ, primary screen, CHO-K1 cells, PathHunter beta-arrestin, luminescence. activation, % at 20 µM. 0% DMSO wells, 100% apelin. 0.11% of 330,000 active. P35414. AID 2520, 2010;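 active = activation more than six SD over the plate average, tested at 20 µM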;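 note: 0% = DMSO alone and 100% = apelin-13 at 10 nM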
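Material: CHO-K1 APJ beta-arrestin complementation cell line; Input: cell density 1000 per well; Incubation: compound stimulation 90 min at 25 °C, detection 60 min; Signal: luminescence from split beta-galactosidase complementation, Galacton Star/Emerald II substrate; Controls: DMSO-only wells as negative, 10 nM Apelin-13 as positive control.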
EBI2 antag: EBI2 receptor antagonists, beta-arrestin recruitment, primary screen, cell-based, luminescence, 7a,25-OHC stimulation, uHTS. 7a,25-OHC stimulated. G-protein coupled receptor 183 (Homo sapiens), P32249. 0.81% of 360,000 active. inhibition, % at 5 µM; in the data active = inhibition above about 38%;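 note: enzyme fragment complementation signal reports receptor beta-arrestin coupling in cells; 0% = agonist plus DMSO wells and 100% = wells without agonist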
Target sequence (P32249 whole entry, looked up, the tested form may be a part): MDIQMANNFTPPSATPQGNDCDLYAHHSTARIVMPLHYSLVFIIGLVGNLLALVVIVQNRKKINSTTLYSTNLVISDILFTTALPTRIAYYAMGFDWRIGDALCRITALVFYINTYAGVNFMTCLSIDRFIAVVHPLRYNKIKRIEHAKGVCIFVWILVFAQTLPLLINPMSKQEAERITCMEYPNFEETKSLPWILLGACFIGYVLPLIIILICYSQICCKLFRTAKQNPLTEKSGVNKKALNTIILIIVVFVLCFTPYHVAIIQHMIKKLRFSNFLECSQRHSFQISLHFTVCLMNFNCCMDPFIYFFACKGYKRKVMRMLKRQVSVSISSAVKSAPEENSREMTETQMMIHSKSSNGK
CXCR6 block: CXCR6 receptor inhibitors, primary screen, cell-based, beta-arrestin, luminescence, CHO-K1 PathHunter, 1536-well. C-X-C chemokine receptor type 6 (Homo sapiens), O00574. inhibition, % at 20 µM. 0.36% of 360,000 active. AID 602244, 2012; in the data active = inhibition above about 34%, passing the limit was not always enough;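 note: antagonist mode with CXCL16 agonist at 10 nM final; 0% = 10 nM CXCL16 with DMSO and 100% = unstimulated wells without agonist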
APJ antagonist: antagonists of human apelin receptor APJ, primary screen, CHO-K1 cells, beta-arrestin complementation, luminescence | inhibition, % at 20 µM | 0.32% of 330,000 active;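 active = inhibition above about 40% at 20 µM, limit read from the data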;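 note: cells challenged with 10 nM apelin-13 agonist together with compound; plate controls were apelin-13 plus DMSO wells for no effect and DMSO wells lacking apelin-13 for full effect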
Numbers without * were called inactive; . = no result shown. An excerpt weighted towards active compounds, which were near 1.5% of everything screened.

SMILES	CCR6 antag	APJ agonist	EBI2 antag	CXCR6 block	APJ antagonist
O=C(CN1CCN(c2ccc(Cl)cc2[N+](=O)[O-])CC1)N1CCOCC1	-8	3	7	-7	-2
Cc1cccc(C)c1NC(=O)CN(C)C(=O)C1CC(=O)N(c2cccc3ccccc23)C1 (configuration not stated)	-5	-3	-1	11	5
O=C1CC(=O)OC(c2ccc([N+](=O)[O-])cc2)O1	.	.	13	50*	.
CN(C)c1ccc(/C=C2\Oc3ccc(C#Cc4cccc(N)c4)cc3C2=O)cc1	-18	-1	-8	-18	-26
C=CCn1c(N)c(C(=O)OC(C)CC)c2nc3ccccc3nc21 (configuration not stated)	19	.	8	12	.
CN(c1ccccc1)S(=O)(=O)c1cccc(C(=O)NCCc2c[nH]c3ccccc23)c1	22	0	48*	-9	9
O=C(CCCCCN1C(=O)[C@@H]2Cc3ccccc3CN2C1=O)NCCc1ccccc1	19	-5	2	9	23
Cc1ccccc1Nc1nnc(SCC(=O)c2c(N)n(C3CC3)c(=O)[nH]c2=O)s1	10	-1	2	-8	12
CCOC(=O)c1sc2nc(C)nc(N3CCCCC3C)c2c1C (configuration not stated)	2	-2	19	2	-17
O=c1c2ccccc2cnn1CCOc1cccc(Br)c1	20	-1	3	10	14
CCN(C[C@H]1N[C@@](CC)(C(=O)OC)[C@H]2C(=O)N(C)C(=O)[C@@H]12)C(=O)COC	-1	-3	-9	7	11
COc1c(C)cc(C(=O)C2CCCN(C(=O)c3ccc4cc[nH]c4c3)C2)cc1C (configuration not stated)	8	-4	-5	0	8
COc1ccc(N=C2S/C(=C\c3ccc(Cl)c([N+](=O)[O-])c3)C(=O)N2CCN(C)C)cc1	25	0	62*	17	19
Cc1ccc(OCC(=O)NNC(=S)NC(=O)c2cccs2)c(C)c1	55*	-7	-9	37	10
CCN(CC)c1ccc(/C=C2\C(=O)c3ccc(C(=O)O)cc3C2=O)cc1	74*	.	24	49*	.
Cc1ccccc1C(=O)Nc1cccc(C(=O)N/N=C/c2cc(Cl)cc([N+](=O)[O-])c2O)c1	71*	-8	8	34	27
CC(=O)CC1OC(=O)C(Br)=C1NCc1ccccc1 (configuration not stated)	61*	-5	11	32	40
CCOC(=O)N1CCN(C(=O)COc2ccccc2Cl)CC1	-5	-15	8	-10	33
COc1cccc(CN2CCN(C(=O)c3cccc(OC)c3)CC2)c1	13	-1	-4	3	4
CC1=NN(C(=O)c2ccccc2)C(O)(c2ccc(Br)cc2)C1 (configuration not stated)	55*	-5	14	34	24
Cc1[nH]c2ccccc2c1/C=N/Nc1ccccc1[N+](=O)[O-]	39	-8	6	29	43*
CCN(CC)c1ccc(NC2=C(Cl)C(=O)c3ccccc3C2=O)cc1	57*	.	37	34	.
O=C(Nc1ccc2c(c1)CCC2)c1cc(=O)[nH]c2ccccc12	8	1	-3	-5	3
Cc1ccccc1C(=O)NC(=S)Nc1ccc(Oc2ccc(Cl)cc2)cc1	53*	-6	22	25	36
CC[C@@H](C)[C@H](NC(=O)OC(C)(C)C)c1nnc(S(=O)(=O)Cc2cc(C)ccc2C)o1	48	0	12	37	14
SMILES	CCR6 antag	APJ agonist	EBI2 antag	CXCR6 block	APJ antagonist
Cc1cccc(NC2=NCC(=O)N2Cc2cccs2)c1	19	-1	-10	9	11
Cc1ccc(CNC(=O)C(C)C2Sc3ccccc3NC2=O)cc1 (configuration not stated)	6	-4	0	2	-15
COc1ccc2c(c1)sc1nc(-c3ccccc3)cn12	1	3	40*	-30	-11
COc1ccc(OCCNC(=O)c2ccc(C)cc2)cc1	11	-1	38	1	-4
CCN1C(=O)c2ccc(C(=O)NCc3ccc4c(c3)OCO4)cc2C1=O	-6	0	8	-3	1
C[C@@H]1CN([C@@H](C)CO)C(=O)CCCn2nncc2CO[C@H]1CN(C)S(=O)(=O)c1ccc(-n2cccn2)cc1	.	.	-6	-3	.
COc1ccc(OCCOC(=O)CNS(=O)(=O)c2ccc(SC)c([N+](=O)[O-])c2)cc1	-14	1	6	-12	1
CC(C)c1ccc(OCC(=O)Nc2c3c(nn2C(C)(C)C)CS(=O)(=O)C3)cc1	20	3	-8	-11	-9
COc1ccc(OC(=O)N2C/C(=C/c3ccccc3)C(=O)/C(=C\c3ccccc3)C2)cc1	29	.	56*	13	.
N#CC(=C1CCCC1)c1nc(-c2ccccc2O)cs1	17	-3	65*	6	-9
COc1ccc2cc(C(C)C(=O)O)ccc2c1 (configuration not stated)	6	-4	0	-9	2
CC(C)(C)C(=O)NC(=S)NNC(=O)c1sc2ccccc2c1Cl	73*	1	-12	62*	40
S=C(Nc1ccccc1)Nc1cc(Cl)ccc1Oc1ccccc1	93*	-3	-2	5	13
COc1cc(/C=C2/C(=O)ON=C2c2ccccc2)ccc1O	55*	-4	-5	33	25
CCN(C[C@H]1N[C@@](Cc2ccccc2)(C(=O)OC)[C@H]2C(=O)N(C)C(=O)[C@@H]12)C(=O)NC(C)C	-7	-2	-6	2	9
Cc1ccc(OCC(=O)NNC(=O)C2CCN(c3ncnc4sc(C)c(C)c34)CC2)cc1	1	4	44	-16	12
S=C(NNc1ccc2ccccc2c1)NC1CCCCC1	54*	-8	45*	21	40
CN(C)CC1CCC/C(=C\c2ccc(OC(=O)/C=C/c3ccccc3)cc2)C1=O (configuration not stated)	62*	.	4	34	.
CC1(C)CCCN(C(=O)c2ccc3c(c2NCCO)C(=O)c2ccccc2C3=O)C1	22	-1	38*	0	-12
Cc1ccc(C(=O)ONc2ccc(N=NC(=O)c3ccccc3O)cc2)cc1	56*	-10	12	28	35
O=C(COC(=O)CCOc1ccccc1)NCCc1ccccc1	15	1	0	-1	21
COc1cc(/C=N/N=C(N)N)ccc1OCc1ccccc1Cl	0	22*	-20	-11	-21
CC1CCN(C(=O)c2cc3ccccc3c(=O)o2)CC1	7	0	-2	-2	10
O=C(NC(=S)Nc1ccc2oc(-c3cccnc3)nc2c1)c1cccc(Cl)c1	54*	0	17	32	20
CCOC(=O)C1CCCN(C(=O)Cn2sc3nc(C)cc(C)c3c2=O)C1 (configuration not stated)	67*	1	0	2	-3

Bioassay records as filed in PubChem BioAssay.
